Screening data deposited in PubChem by several laboratories.
NPY Y1 blocker: blocks the human neuropeptide Y Y1 receptor. inhibition, % at 3.6 µM. AID 1040. HEK293-CNG Y1 cells, membrane potential fluorescence; NPY at EC95, then isoproterenol. actives 1% (n = 200,000);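 active means inhibition above the campaign mean inhibition of all tested compounds plus 3 SD, cut at about 20% in these data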;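 further: 0% = DMSO wells given NPY plus isoproterenol and 100% = isoproterenol alone without NPY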
Target sequence (P25929 whole entry, looked up): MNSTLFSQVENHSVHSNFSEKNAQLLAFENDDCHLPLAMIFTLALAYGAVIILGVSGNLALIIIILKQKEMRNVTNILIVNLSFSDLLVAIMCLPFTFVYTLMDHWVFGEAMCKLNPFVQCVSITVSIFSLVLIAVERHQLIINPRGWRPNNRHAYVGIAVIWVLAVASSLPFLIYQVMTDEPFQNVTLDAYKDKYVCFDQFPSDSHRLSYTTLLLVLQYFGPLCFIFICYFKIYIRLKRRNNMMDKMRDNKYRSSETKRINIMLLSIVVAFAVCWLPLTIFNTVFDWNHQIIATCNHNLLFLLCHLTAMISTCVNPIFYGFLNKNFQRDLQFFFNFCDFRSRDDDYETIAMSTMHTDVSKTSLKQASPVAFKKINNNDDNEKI
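Material: HEK293 Y1/CNG channel cell line; also added: NPY (25 nM), isoproterenol (1 µM), Ro 20-1724 (25 µM); doses: one concentration, 3.6 µM, in 0.4% DMSO; schedule: compound incubation 1 h at room temperature, readout 45 min post-stimulation; technique: membrane potential fluorescence; measure: fluorescence ratio normalized to % inhibition between controls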
NPY1 pot ag: human NPY-Y1 potentiation or agonism, primary screen. NPY-Y1 expressing cells, potentiator/agonist activation. actives 0.37% (n = 220,000). P25929. activation, % at 3.6 µM; in the data active means activation above about 33%, passing the limit was not always enough;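 further: cells stimulated with NPY at EC10 then isoproterenol at EC100; 0% = low agonist plus stimulus and 100% = saturating agonist plus stimulus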
NPY Y2 blocker: antagonists of human neuropeptide Y receptor Y2. P49146. NPY-Y2 expressing cells, antagonist mode. inhibition, % at 2.7 µM. actives 0.99% (n = 140,000); in the data active means inhibition above about 17%;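 further: 0% = vehicle with agonist challenge and 100% = reference antagonist with challenge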
MT stabilize HCS: stabilizes microtubules in HeLa cells; HeLa tubulin immunostaining HCS, 24 h; share of cells brighter than vehicle mean+2SD; % tubulin-high responders, % at 10 µM; actives 0.83% (n = 200,000);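 active means plate Z-score above 3 for both tubulin-high and condensed-nucleus cell shares, with cell loss under 80%, at 10 µM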;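 further: anti alpha tubulin signal scored within the nucleus-defined area of each cell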
NPY-Y2 PAM-ag: human NPY-Y2 potentiation or agonism, primary screen | actives 0.45% (n = 220,000) | P49146 | activation, % at 3.6 µM | AID 1359 | cells expressing NPY-Y2, potentiator/agonist read-out; in the data active means activation above about 27%;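 further: cells stimulated with NPY near EC25 plus isoproterenol at EC100; 0% = vehicle plus submaximal agonist and 100% = vehicle plus saturating agonist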
b-catenin transl: alters nuclear translocation of beta-catenin in HeLa cells; immunofluorescence imaging; nuclear translocation activity, % at 5 µM; actives 0.3% (n = 190,000);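 active means nuclear translocation activity above 50% at 5 µM, with a well cell count of 50 or more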;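 further: per-cell ratio of nuclear to cytoplasmic median beta-catenin stain intensity; plate controls were DMSO negative control for no effect and GSK-3 inhibitor IX positive control for full effect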
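System: HeLa cells, endogenous beta-catenin; compound dosing: 5 µM primary single dose, 0.1% DMSO, 0.02–20 µM confirmation series; incubation: 24 h compound exposure at 37°C, 5% CO2; signal: beta-catenin immunofluorescence imaging with DAPI; evaluation: % activation, nuclear-to-cytoplasmic median beta-catenin signal ratio per cell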
NPY-Y1 antag ct: human NPY-Y1 antagonism in NPY-Y2 counter-screen | cell-based NPY-Y1 antagonism counterscreen | actives 19% (n = 710) | shares compounds with NPY Y2 blocker | inhibition, % at 3.6 µM; in the data active means inhibition above about 20%;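 further: cells challenged with NPY then isoproterenol with cAMP sensed through a CNG channel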
NPY2 antag conf: confirmation of human neuropeptide Y receptor Y2 antagonists | shares compounds with NPY Y2 blocker | AID 1257 | inhibition, % at 2.8 µM | actives 32% (n = 710) | HEK293 NPY-Y2 CNG channel, membrane potential fluorescence;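 active means mean inhibition of triplicate wells above the hit cutoff set in the primary screen, cut at about 17% in these data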;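 further: 0% = DMSO with NPY challenge and 100% = BIIE0246 high control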
Active calls of the source: *. Compounds with a hit are over-represented: about 2.6% of the library has one in this group of screens.

How did C=C1C(=O)O[C@@H]2C[C@@H](C)[C@@H]3C=CC(=O)[C@@]3(C)[C@@H](OC(=O)CC(=O)O[C@H]3[C@@H]4C(=C)C(=O)O[C@@H]4C[C@@H](C)[C@@H]4C=CC(=O)[C@]43C)[C@H]12 do in these assays?
b-catenin transl: 72*

What do the screens show for `O=C1/C(=C/c2cc3c(cc2Cl)OCO3)N2CCC1CC2`?
NPY Y1 blocker: -3; NPY1 pot ag: -3; NPY Y2 blocker: 4; MT stabilize HCS: 3; NPY-Y2 PAM-ag: 14; b-catenin transl: 0

How did Cc1cc(OCC(=O)Nc2c(C)n(C)n(-c3ccccc3)c2=O)c2c3c(c(=O)oc2c1)CCC3 do in these assays?
b-catenin transl: -4

What do the screens show for `C=C1[C@@H](C)[C@H]2[C@H](Cc3ccccc3)NC(=O)[C@]23OC(=O)/C=C/[C@H](O)CCC[C@@H](C)C/C=C/[C@H]3[C@@H]1O`?
NPY Y1 blocker: 21*; NPY1 pot ag: 19; NPY-Y2 PAM-ag: 30; b-catenin transl: 13

What do the screens show for `COc1ccc(C2NCc3ccc4c(c3-n3cccc32)OCO4)cc1O` (configuration not stated)?
NPY Y1 blocker: 18; NPY1 pot ag: -34; NPY Y2 blocker: 19*; MT stabilize HCS: 29*; NPY-Y2 PAM-ag: -27; NPY-Y1 antag ct: 21*; NPY2 antag conf: 37*

How did O=C(Nc1ccc(F)cc1)c1c(O)c2c(n(Cc3ccccc3)c1=O)CCCC2 do in these assays?
NPY Y1 blocker: -3; NPY1 pot ag: -1; NPY Y2 blocker: 2; MT stabilize HCS: 3; NPY-Y2 PAM-ag: 2; b-catenin transl: 0

Results for C#CCOc1cc(C2C3=C(COC3=O)Nc3cc4c(cc32)OCO4)ccc1OC (configuration not stated) ?
NPY Y1 blocker: 13; NPY1 pot ag: -9; MT stabilize HCS: 13*; NPY-Y2 PAM-ag: -8; b-catenin transl: 80*

How did O=C(Cn1cc(C(=O)c2ccccc2)c2ccccc21)NCc1ccco1 do in these assays?
NPY Y1 blocker: -3; NPY1 pot ag: -14; NPY Y2 blocker: 2; MT stabilize HCS: 31*; NPY-Y2 PAM-ag: -17; b-catenin transl: -4

What do the screens show for `C/C(=N\N1CCCCCC1)c1c(O)n(-c2ccccc2C)c(=O)[nH]c1=O`?
NPY1 pot ag: 1; NPY-Y2 PAM-ag: -11; b-catenin transl: 1

How did Clc1ccc(COC(Cn2ccnc2)c2ccc(Cl)cc2Cl)cc1 (configuration not stated) do in these assays?
NPY Y1 blocker: 15; NPY1 pot ag: -47; NPY Y2 blocker: 22*; MT stabilize HCS: 3; NPY-Y2 PAM-ag: 0; b-catenin transl: -3; NPY-Y1 antag ct: 19; NPY2 antag conf: 18*

What do the screens show for `CC1(C)C[C@H]2C=C(C=O)[C@]3(C=O)C[C@]3(C)[C@H]2C1`?
NPY Y1 blocker: 3; NPY1 pot ag: 17; NPY Y2 blocker: 3; MT stabilize HCS: 4; NPY-Y2 PAM-ag: 8; b-catenin transl: 5

Results for CCCC/C(C)=C/[C@@H](NP(=O)(c1ccccc1)c1ccccc1)c1ccccc1 ?
NPY Y1 blocker: 14; NPY1 pot ag: -31; NPY Y2 blocker: 27*; MT stabilize HCS: 3; NPY-Y2 PAM-ag: -8; b-catenin transl: -2; NPY-Y1 antag ct: 23*; NPY2 antag conf: 20*

Results for CCn1ncc(/C=C2/CC3C4CC=C5CC(O)CCC5(C)C4CCC3(C)C2=O)c1C (configuration not stated) ?
NPY Y1 blocker: -1; NPY1 pot ag: -17; NPY Y2 blocker: 1; MT stabilize HCS: 4; NPY-Y2 PAM-ag: 8

What do the screens show for `COC(=O)C(O)(c1c(C)[nH]c2ccccc12)C(F)(F)F` (configuration not stated)?
NPY Y1 blocker: 1; NPY1 pot ag: 28; NPY Y2 blocker: -4; MT stabilize HCS: 3; NPY-Y2 PAM-ag: 17; b-catenin transl: -1

What do the screens show for `O=C(CNC(=O)c1cccc(Cl)c1)Nc1ccc(Br)cc1C(=O)c1ccccc1`?
NPY Y1 blocker: 18; NPY1 pot ag: -38; NPY Y2 blocker: 23*; MT stabilize HCS: 1; NPY-Y2 PAM-ag: -3; b-catenin transl: 0; NPY-Y1 antag ct: 12; NPY2 antag conf: 13

How did Cc1cc(OCCN2CC2)c2ccccc2n1 do in these assays?
NPY1 pot ag: 15; NPY-Y2 PAM-ag: -10; b-catenin transl: 1

Results for N#Cc1ccccc1Cn1cc(C(=O)c2cccs2)c2ccccc21 ?
NPY Y1 blocker: 5; NPY1 pot ag: -30; NPY Y2 blocker: 7; MT stabilize HCS: 3; NPY-Y2 PAM-ag: 9; b-catenin transl: -1

What do the screens show for `O=C(Nc1cccnc1)c1c(O)c2c(n(Cc3ccccc3)c1=O)CCCC2`?
NPY Y1 blocker: 4; NPY1 pot ag: 5; NPY Y2 blocker: 19*; MT stabilize HCS: 7; NPY-Y2 PAM-ag: 12; b-catenin transl: 2; NPY-Y1 antag ct: 1; NPY2 antag conf: 4

How did CCCCCP(=O)(O)c1ccccc1 do in these assays?
NPY Y1 blocker: -1; NPY1 pot ag: -21; NPY Y2 blocker: -3; MT stabilize HCS: 3; NPY-Y2 PAM-ag: 0; b-catenin transl: 2

Results for Cc1nn(C)c(C)c1/C=C1/CC2C3CC=C4CC(O)CCC4(C)C3CCC2(C)C1=O (configuration not stated) ?
NPY Y1 blocker: 26*; NPY1 pot ag: -45; NPY Y2 blocker: 47*; MT stabilize HCS: 2; NPY-Y2 PAM-ag: -20; b-catenin transl: -2

What do the screens show for `CCC(=NCCC(c1ccccc1)c1ccccc1)c1c(O)n(C)c(=O)n(C)c1=O`?
NPY Y1 blocker: -1; NPY1 pot ag: 8; NPY Y2 blocker: 24*; MT stabilize HCS: 1; NPY-Y2 PAM-ag: 16; b-catenin transl: -3; NPY-Y1 antag ct: 16; NPY2 antag conf: 27*

Results for O=C(c1cccs1)c1cn(Cc2ccccc2Cl)c2ccccc12 ?
NPY Y1 blocker: 16; NPY1 pot ag: -31; NPY Y2 blocker: 19*; MT stabilize HCS: 1; NPY-Y2 PAM-ag: -11; b-catenin transl: -12; NPY-Y1 antag ct: 21*; NPY2 antag conf: 16

Results for Cn1c(O)c(C(=O)c2ccccc2)c(=O)n(C)c1=O ?
NPY Y1 blocker: -1; NPY1 pot ag: 4; NPY Y2 blocker: 0; MT stabilize HCS: 3; NPY-Y2 PAM-ag: -10; b-catenin transl: -1

What do the screens show for `O=c1[nH]c(O)c(N=Nc2ccc(SC(F)F)cc2)c(=O)[nH]1`?
NPY1 pot ag: 0; NPY-Y2 PAM-ag: -5; b-catenin transl: 3
